Source: ChEMBL document CHEMBL3627681, “Synthesis and biological evaluation of 1,3-diaryl pyrazole derivatives as potential antibacterial and anti-inflammatory agents” (2015)
Converted amounts (≈) assume the structure as drawn. The source made the active and inactive calls. No cut-off for these calls is given here.

What was measured:
[1] = tested on: Mus musculus; assay: Antiinflammatory activity in mouse assessed as inhibition of xylene-induced ear edema at 50 mg/kg, po administered 24 hrs before xylene challenge relative to control; type: functional, organism-based
Method in brief: (§1)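 Compound was homogenized in 0.5% CMC-Na and given orally at 50 mg/kg, 0.4 mL/20 g; controls got CMC-Na vehicle only. Xylene was applied to the ear 1, 2, 3, 4, 5 or 24 h after dosing. Edema was measured as the weight difference of 7 mm ear plugs and reported as % reduction versus vehicle controls.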

[2] = tested on: Mus musculus; assay: Antiinflammatory activity in mouse assessed as inhibition of xylene-induced ear edema at 25 mg/kg, po administered 3 hrs before xylene challenge relative to control; type: functional
Method in brief: (§2)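 Oral dosing-level study: compound suspended in 0.5% CMC-Na and given po at 25 or 12.5 mg/kg, 0.4 mL/20 g; vehicle controls received CMC-Na. Xylene ear challenge was applied 3 h after dosing. Edema was measured as the ear-plug weight difference and reported as % reduction versus vehicle controls.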

[3] = tested on: Mus musculus; assay: Antiinflammatory activity in mouse assessed as inhibition of xylene-induced ear edema at 50 mg/kg, po administered 4 hrs before xylene challenge relative to control; type: functional; method in brief: as §1
[4] = tested on: Mus musculus; assay: Antiinflammatory activity in mouse assessed as inhibition of xylene-induced ear edema at 50 mg/kg, po administered 3 hrs before xylene challenge relative to control; type: functional; method in brief: as §1
[5] = tested on: Mus musculus; assay: Antiinflammatory activity in mouse assessed as inhibition of xylene-induced ear edema at 50 mg/kg, po administered 2 hrs before xylene challenge relative to control; type: functional; details: read-out: INH; method in brief: as §1
[6] = tested on: Mus musculus; assay: Antiinflammatory activity in mouse assessed as inhibition of xylene-induced ear edema at 50 mg/kg, po administered 5 hrs before xylene challenge relative to control; type: functional; method in brief: as §1
[7] = tested on: Mus musculus; assay: Antiinflammatory activity in mouse assessed as inhibition of xylene-induced ear edema at 12.5 mg/kg, po administered 3 hrs before xylene challenge relative to control; type: functional; method in brief: as §2
[8] = tested on: Mus musculus; assay: Antiinflammatory activity in mouse assessed as inhibition of xylene-induced ear edema at 50 mg/kg, po administered 1 hr before xylene challenge relative to control; type: functional; details: read-out: INH; method in brief: as §1
[9] = tested on: Mus musculus; assay: Antiinflammatory activity in mouse assessed as inhibition of xylene-induced ear edema at 50 mg/kg, ip administered 30 mins before xylene challenge relative to control; type: functional
Method in brief: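 Mice received compound freshly dissolved in DMSO, 50 mg/kg ip at 0.05 mL/20 g body weight; vehicle controls got DMSO alone. After 30 min, 20 µL xylene was applied to the right ear. After a further 30 min, 7 mm plugs were cut from treated and untreated ears and edema taken as their weight difference. Result is % edema reduction versus vehicle controls.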

[10] = tested on: Pseudomonas aeruginosa; assay: Antibacterial activity against Pseudomonas aeruginosa 2004 after 24 hrs by two-fold serial dilution method; type: functional; details: Pseudomonas aeruginosa, 2004, 24 h
Method in brief: (§3)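 Broth microdilution in Mueller-Hinton broth over final concentrations of 64–0.5. Bacteria were grown to mid-log phase and diluted 1000-fold, then inoculated at 10⁵ CFU/mL. Compounds were dissolved in DMSO, with final DMSO at most 0.05%. Plates were incubated 24 h at 37 °C and growth read as absorbance at 650 nm. MIC is the concentration giving complete growth inhibition. Three independent runs.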

[11] = tested on: Staphylococcus aureus; assay: Antibacterial activity against Staphylococcus aureus RN4220 after 24 hrs by two-fold serial dilution method; type: functional; details: RN4220, 24 h
Method in brief: (§4)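 Broth microdilution in Mueller-Hinton broth. Bacteria grown to mid-log phase, diluted 1000-fold, and inoculated at 10⁵ CFU/mL. Test compounds in DMSO, final DMSO not above 0.05%, final concentrations 64-0.5 µg/mL. Incubation 24 h at 37 °C, growth read as absorbance at 650 nm. MIC taken as the lowest concentration giving complete growth inhibition. Run three times.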

[12] = tested on: Escherichia coli; assay: Antibacterial activity against Escherichia coli KCTC 1924 after 24 hrs by two-fold serial dilution method; type: functional; details: KCTC 1924, 24 h; method in brief: as §3
[13] = tested on: Staphylococcus aureus; assay: Antibacterial activity against methicillin-resistant Staphylococcus aureus CCARM 3506 after 24 hrs by two-fold serial dilution method; type: functional; details: CCARM 3506, 24 h; method in brief: as §4
[14] = tested on: Pseudomonas aeruginosa; assay: Antibacterial activity against Pseudomonas aeruginosa 2742 after 24 hrs by two-fold serial dilution method; type: functional; details: Pseudomonas aeruginosa, 2742, 24 h; method in brief: as §3
[15] = tested on: Salmonella typhimurium; assay: Antibacterial activity against Salmonella typhimurium 2421 after 24 hrs by two-fold serial dilution method; type: functional, Salmonella enterica subsp. enterica serovar Typhimurium; details: Salmonella enterica, 2421, 24 h; method in brief: as §3
[16] = tested on: Staphylococcus aureus; assay: Ratio of oxacillin MIC to compound MIC for methicillin-resistant Staphylococcus aureus CCARM 3506 after 24 hrs by two-fold serial dilution method; type: functional
[17] = tested on: Escherichia coli; assay: Antibacterial activity against Escherichia coli CCARM 1356 after 24 hrs by two-fold serial dilution method; type: functional; details: CCARM 1356, 24 h; method in brief: as §3
[18] = tested on: Staphylococcus aureus; assay: Antibacterial activity against quinolone-resistant Staphylococcus aureus CCARM 3505 after 24 hrs by two-fold serial dilution method; type: functional; details: CCARM 3505, 24 h; method in brief: as §4
[19] = tested on: Streptococcus mutans; assay: Antibacterial activity against Streptococcus mutans 3065 after 24 hrs by two-fold serial dilution method; type: functional; details: Streptococcus mutans, 3065, 24 h; method in brief: as §3
[20] = tested on: Candida albicans; assay: Antifungal activity against Candida albicans 7535 by two-fold serial dilution method; type: functional
[21] = tested on: Staphylococcus aureus; assay: Antibacterial activity against quinolone-resistant Staphylococcus aureus CCARM 3519 after 24 hrs by two-fold serial dilution method; type: functional; details: CCARM 3519, 24 h; method in brief: as §4
[22] = tested on: Staphylococcus aureus; assay: Antibacterial activity against methicillin-resistant Staphylococcus aureus CCARM 3167 after 24 hrs by two-fold serial dilution method; type: functional; details: CCARM 3167, 24 h; method in brief: as §4
[23] = tested on: Staphylococcus aureus; assay: Antibacterial activity against Staphylococcus aureus 503 after 24 hrs by two-fold serial dilution method; type: functional; details: Staphylococcus aureus, 503, 24 h; method in brief: as §4
[24] = tested on: Staphylococcus aureus; assay: Ratio of norfloxacin MIC to compound MIC for methicillin-resistant Staphylococcus aureus CCARM 3506 after 24 hrs by two-fold serial dilution method; type: functional
[25] = tested on: Staphylococcus aureus; assay: Antibacterial activity against Staphylococcus aureus 209 after 24 hrs by two-fold serial dilution method; type: functional; details: Staphylococcus aureus, 209, 24 h; method in brief: as §4

For `COc1ccc2c(c1)c(CC(=O)O)c(C)n2C(=O)c1ccc(Cl)cc1` [INDOMETHACIN], which inhibition [1] is on record?
The inhibition was “inactive”.

What about the inhibition in vivo at 25 mg/kg [2] of the same compound?
The inhibition in vivo at 25 mg/kg was 53.9%.

And the inhibition in vivo at 50 mg/kg [3]?
Its inhibition in vivo at 50 mg/kg is 34.9%.

What about the inhibition in vivo at 50 mg/kg [4] of the same compound?
Its inhibition in vivo at 50 mg/kg is 23%.

And the inhibition in vivo at 50 mg/kg [5]?
Its inhibition in vivo at 50 mg/kg is 9.93%.

And the inhibition in vivo at 50 mg/kg [6]?
Its inhibition in vivo at 50 mg/kg is 26.9%.

What about the inhibition in vivo at 12.5 mg/kg [7] of the same compound?
Its inhibition in vivo at 12.5 mg/kg is 56.3%.

What about the inhibition in vivo at 50 mg/kg [8] of the same compound?
The inhibition in vivo at 50 mg/kg was 29.7%.

And the inhibition in vivo at 50 mg/kg [9]?
The inhibition in vivo at 50 mg/kg was 45.2%.

How did the MIC [10] turn out when `N=C(N)N/N=C/c1cn(-c2ccccc2)nc1-c1cccc(Cl)c1` was run?
Its MIC is greater than 64 µg/mL.

What about the inhibition [1] of the same compound?
The inhibition was “inactive”.

What about the MIC [11] of the same compound?
The MIC was 2 µg/mL (≈ 5.9 µM).

What about the inhibition in vivo at 25 mg/kg [2] of the same compound?
Its inhibition in vivo at 25 mg/kg is 39.3%.

And the MIC [12]?
Its MIC is 1 µg/mL (≈ 2.95 µM).

And the MIC [13]?
Its MIC is 1 µg/mL (≈ 2.95 µM).

And the inhibition in vivo at 50 mg/kg [3]?
The inhibition in vivo at 50 mg/kg was 4.39%.

What about the MIC [14] of the same compound?
Its MIC is greater than 64 µg/mL.

What about the MIC [15] of the same compound?
Its MIC is 8 µg/mL (≈ 23.6 µM).

What about the Ratio [16] of the same compound?
Its Ratio is 64.

What about the inhibition in vivo at 50 mg/kg [4] of the same compound?
Its inhibition in vivo at 50 mg/kg is 50.9%.

What about the MIC [17] of the same compound?
Its MIC is 16 µg/mL (≈ 47.2 µM).

And the MIC [18]?
The MIC was 2 µg/mL (≈ 5.9 µM).

And the inhibition in vivo at 50 mg/kg [6]?
The inhibition in vivo at 50 mg/kg was 35.2%.

And the inhibition in vivo at 12.5 mg/kg [7]?
The inhibition in vivo at 12.5 mg/kg was 56.7%.

And the MIC [19]?
The MIC was 8 µg/mL (≈ 23.6 µM).

And the MIC [20]?
Its MIC is 1 µg/mL (≈ 2.95 µM).

What about the MIC [21] of the same compound?
The MIC was 2 µg/mL (≈ 5.9 µM).

What about the MIC [22] of the same compound?
The MIC was 1 µg/mL (≈ 2.95 µM).

And the MIC [23]?
Its MIC is 2 µg/mL (≈ 5.9 µM).

And the inhibition in vivo at 50 mg/kg [8]?
The inhibition in vivo at 50 mg/kg was 26.9%.

And the inhibition in vivo at 50 mg/kg [9]?
The inhibition in vivo at 50 mg/kg was 93.6%.

What about the Ratio [24] of the same compound?
The Ratio was 4.

And the MIC [25]?
The MIC was 2 µg/mL (≈ 5.9 µM).
